Experimental data published in ChEMBL document CHEMBL4680142, “Thiazolidine-2,4-dione-based irreversible allosteric IKK-β kinase inhibitors: Optimization into in vivo active anti-inflammatory agents” (Eur J Med Chem, 2020).

Experiments:
RAW264.7 [1] = assay: Antiinflammatory activity against mouse RAW264.7 cells assessed as reduction in LPS-induced PGE2 level incubated for 1 hr followed by LPS stimulation and measured after 24 hrs by ELISA; type: functional, cell-based
Outline: (§1)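 RAW 264.7 cells (DMEM, 10% FBS, 37 °C, 5% CO2) plated at 2×10^5 cells/mL and left overnight. Compounds (0.1, 1, 10 µM) or NS-398 given for 1 h, then LPS 10 ng/mL for 24 h. Culture medium assayed by ELISA: competitive colorimetric for PGE2/TNF-α, mouse DuoSet for TNF-α/IL-6. IC50 is the concentration lowering the mediator to 50%.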

[2] = molecular target: T1, Inhibitor of nuclear factor kappa-B kinase subunit beta (Homo sapiens, UniProt O14920); assay: Allosteric inhibition of IKKbeta (unknown origin) using 5FAM-GRHDSGLDSMK-NH2 as substrate incubated for 10 mins followed by substrate addition and measured immediately by TR-FRET assay
T1 sequence (O14920 whole entry): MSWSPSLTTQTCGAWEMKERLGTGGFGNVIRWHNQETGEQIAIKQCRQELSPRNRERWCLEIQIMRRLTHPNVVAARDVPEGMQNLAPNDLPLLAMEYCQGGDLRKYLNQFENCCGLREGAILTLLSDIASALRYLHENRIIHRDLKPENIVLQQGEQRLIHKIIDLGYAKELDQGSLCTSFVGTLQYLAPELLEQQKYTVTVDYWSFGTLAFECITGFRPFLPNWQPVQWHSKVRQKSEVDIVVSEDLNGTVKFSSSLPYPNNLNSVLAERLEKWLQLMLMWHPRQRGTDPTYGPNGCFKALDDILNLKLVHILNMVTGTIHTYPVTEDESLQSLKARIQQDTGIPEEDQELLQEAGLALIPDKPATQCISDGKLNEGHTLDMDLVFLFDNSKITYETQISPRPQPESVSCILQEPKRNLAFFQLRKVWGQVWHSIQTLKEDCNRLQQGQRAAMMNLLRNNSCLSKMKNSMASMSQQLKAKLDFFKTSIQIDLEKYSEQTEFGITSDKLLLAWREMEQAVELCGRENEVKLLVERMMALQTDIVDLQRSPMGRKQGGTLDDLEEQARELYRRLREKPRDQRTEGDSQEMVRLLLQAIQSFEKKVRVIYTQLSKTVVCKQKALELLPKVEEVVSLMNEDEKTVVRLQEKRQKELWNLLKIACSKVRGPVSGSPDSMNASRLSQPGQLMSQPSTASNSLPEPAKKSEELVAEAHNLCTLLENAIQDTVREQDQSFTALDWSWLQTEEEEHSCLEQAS
Outline: (§2)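 Kinetic IMAP TR-FRET run with 0.5 µg/mL IKK2 in 10 mM Tris-HCl pH 7.2, 10 mM MgCl2, 0.05% NaN3, 1 mM DTT, 0.01% Tween-20. Compound (ten doses, 30 to 0.001 µM) pre-incubated with enzyme 10 min, then 1 µM IκBα-derived substrate and 3 µM ATP added. Room temperature. Reactions run 0, 20, 40 or 60 min. Ten-point curves fitted by nonlinear regression.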

[3] = molecular target: T1, Inhibitor of nuclear factor kappa-B kinase subunit beta; assay: Allosteric inhibition of IKKbeta (unknown origin) using 5FAM-GRHDSGLDSMK-NH2 as substrate pretreated for 10 mins followed measured after 2 hrs by TR-FRET assay
Outline: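 Enzyme: 0.5 µg/mL IKK2, in 10 mM Tris-HCl pH 7.2, 10 mM MgCl2, 0.05% NaN3, 1 mM DTT, 0.01% Tween-20. Compound at 10 µM pre-incubated 10 min, then 1 µM 5-FAM IκBα peptide and 3 µM ATP added. Reaction 2 h at room temperature. IMAP binding reagent/terbium detection mix added 15 h before reading. TR-FRET read with 340 nm excitation, emission 495/520 nm. Percent inhibition or IC50 derived.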

RAW264.7 [4] = assay: Antiinflammatory activity against mouse RAW264.7 cells assessed as reduction in LPS-induced TNF-alpha level at 10 uM incubated for 1 hr followed by LPS stimulation and measured after 24 hrs by ELISA relative to control; type: functional; conditions: time 25 hrs; outline: as §1
RAW264.7 [5] = assay: Antiinflammatory activity against mouse RAW264.7 cells assessed as reduction in LPS-induced TNF-alpha level incubated for 1 hr followed by LPS stimulation and measured after 24 hrs by ELISA; type: functional, cell-based; outline: as §1
[6] = molecular target: T2, Inhibitor of nuclear factor kappa-B kinase subunit beta (Homo sapiens) (UniProt O14920); assay: Allosteric inhibition of IKKbeta (unknown origin) at 0.001 to 30 uM using 5FAM-GRHDSGLDSMK-NH2 as substrate incubated for 10 mins followed by substrate addition and measured after 40 mins by TR-FRET assay relative to control; conditions: filed as negative allosteric modulator, dose 0.001-30 µM, time 50.0 min
T2 sequence (whole entry): T1 sequence (O14920 whole entry)
Outline: (§3)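 IKK2 (0.5 µg/mL) in 10 mM Tris-HCl pH 7.2, 10 mM MgCl2, 0.05% NaN3, 1 mM DTT, 0.01% Tween-20, room temperature. Compound (30 to 0.001 µM, ten roughly three-fold dilutions) preincubated 10 min with enzyme. Reaction started with 1 µM 5FAM-IκBα peptide and 3 µM ATP, run 0, 20, 40 or 60 min. IMAP binding reagent/terbium donor detection, TR-FRET read at 495/520 nm. Kobs fitted against concentration by nonlinear regression.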

RAW264.7 [7] = assay: Antiinflammatory activity against mouse RAW264.7 cells assessed as reduction in LPS-induced NO level incubated for 1 hr followed by LPS stimulation and measured after 24 hrs by Griess reagent based assay; type: functional, cell-based
Outline: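 RAW 264.7 cells in 24-well plates received compounds (0.1, 1, 10 µM) or L-NIL 40 µM positive control, then LPS 1 µg/mL for 24 h. Nitrite in the medium measured by Griess reaction as an NO surrogate. Values referenced to levels before and after LPS stimulation.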

[8] = Effect on NO production in non-stimulated mouse RAW264.7 cells at 10 uM after 24 hrs by Griess reagent based assay; conditions: raw264.7, 24 h
[9] = Metabolic stability in rat plasma assessed as parent compound remaining at 1 uM measured upto 2 hrs by LC-MS/MS analysis; type: ADME, cell-free; conditions: read-out: Stabilty
Outline: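 Rat plasma incubated with 1 µM compound at 37 °C for 0, 15, 30, 60 and 120 min. After separation, remaining compound quantified by LC-MS/MS as % remaining.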

[10] = Metabolic stability in human liver microsomes assessed as half life at 1 uM measured upto 1 hrs by LC-MS/MS analysis; type: ADME, Microsome
Outline: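 Pooled human liver microsomes (0.5 mg/mL protein) with 1 µM compound at 37 °C. Reaction stopped at 0, 5, 15, 30 and 60 min and analysed by LC-MS/MS. Amount remaining expressed as % of initial concentration. Mibefradil run as reference.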

[11] = molecular target: T1, Inhibitor of nuclear factor kappa-B kinase subunit beta; assay: Allosteric inhibition of IKKbeta (unknown origin) using 5FAM-GRHDSGLDSMK-NH2 as substrate incubated for 10 mins followed by substrate addition and measured after 60 mins by TR-FRET assay; outline: as §2
[12] = molecular target: T2, Inhibitor of nuclear factor kappa-B kinase subunit beta (Homo sapiens); assay: Allosteric inhibition of IKKbeta (unknown origin) at 0.001 to 30 uM using 5FAM-GRHDSGLDSMK-NH2 as substrate incubated for 10 mins followed by substrate addition and measured after 20 mins by TR-FRET assay relative to control; conditions: filed as negative allosteric modulator, dose 0.001-30 µM, time 30.0 min; outline: as §3

Compound | IC50 (RAW264.7 [1]) | IC50 [2] | IC50 [3] | inhibition at 10 µM (RAW264.7 [4]) | IC50 (RAW264.7 [5]) | inhibition [6] | IC50 (RAW264.7 [7]) | Activity [8] | remaining at 2 h, 1 µM [9] | half-life at 1 µM [10] | IC50 [11] | inhibition [12] | inhibition (RAW264.7 [5]; time 25.0 hrs)
CN1CCN(CCCOc2ccc(N3C(=O)S/C(=C\c4ccc(Oc5ccc(C#N)cc5)cc4)C3=O)cc2)CC1 | 9.83 µM | 0.575 µM | 0.2 µM | 80% | 6.27 µM | -4.47% | > 10 µM | Non-Toxic | 73.6% | 20 min | 0.204 µM | -7.14% | 
CN1CCN(CCCCCOc2cccc(N3C(=O)S/C(=C\c4ccc(Oc5ccc([N+](=O)[O-])cc5)cc4)C3=O)c2)CC1 | > 10 µM | 0.347 µM | 0.22 µM | 84% | 5.22 µM | -8.33% | > 10 µM | Non-Toxic | 83.3% | 60 min | 0.219 µM | -3.68% | Dose-dependent effect
